Experiments:
Liver microsomes [1] = experiment: Metabolic stability in human liver microsomes at 1 uM after 60 mins by LC/MS/MS analysis; settings: 1 h
[2] = Plasma concentration in CD1 mouse at 1 mg/kg, iv at 6 hrs
[3] = Modulation of gamma secretase in CHO-2B7 cells assessed as reduction in amyloid beta 42 level after 5 hrs by MSD ELISA; assay type: cell-based; settings: Cricetulus griseus, CHO-2B7, 5 h
[4] = Drug uptake in CD1 mouse brain at 1 mg/kg, iv at 6 hrs
[5] = Modulation of gamma secretase in CHO-2B7 cells assessed as reduction in amyloid beta 40 level after 5 hrs by MSD ELISA; assay type: cell-based; settings: Cricetulus griseus, CHO-2B7, 5 h
[6] = Ratio of drug uptake in brain to plasma in CD1 mouse at 1 mg/kg, iv at 6 hrs; settings: brain and plasma
[7] = Modulation of gamma-secretase assessed as increase in amyloid beta 38 level at 800 nM by cell based assay relative to control
[8] = Modulation of gamma-secretase assessed as reduction in amyloid beta 42 level by cell based assay
[9] = Modulation of gamma-secretase assessed as reduction in amyloid beta 40 level by cell based assay
CHO-2B7 [10] = experiment: Modulation of gamma secretase in CHO-2B7 cells assessed as reduction in amyloid beta 40 level at 20 uM after 5 hrs by MSD ELISA; assay type: cell-based; parameters: scale not given: the % may be the effect or the level left; settings: Cricetulus griseus
CHO-2B7 [11] = experiment: Modulation of gamma secretase in CHO-2B7 cells assessed as reduction in amyloid beta 42 level at 20 uM after 5 hrs by MSD ELISA; assay type: cell-based; parameters: scale not given: the % may be the effect or the level left; settings: Cricetulus griseus
Liver microsomes [12] = experiment: (§1) Metabolic stability in human liver microsomes assessed as compound remaining at 1 uM at 60 mins by LC/MS/MS analysis in absence of NADPH; assay type: ADME, Microsome; settings: microsomes, 1 h, 1 µM
Method in brief: (§2)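 Human liver microsomes were run without NADPH as a qualitative read of susceptibility to enzymatic hydrolysis. The read-out was percent parent remaining at 60 min.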

[13] = Metabolic stability in human liver microsomes assessed as compound remaining at 1 uM at 60 mins by LC/MS/MS analysis in presence of NADPH; assay type: ADME, Microsome; settings: read-out: Stability
[14] = as §1; assay type: ADME, Microsome; settings: liver microsomes, read-out: Stability; method in brief: as §2
CHO-2B7 [15] = experiment: Modulation of gamma secretase in CHO-2B7 cells assessed as reduction in amyloid beta 40 level at 20 mM after 5 hrs by MSD ELISA; assay type: cell-based; parameters: scale not given: the % may be the effect or the level left; settings: Cricetulus griseus
CHO-2B7 [16] = experiment: Modulation of gamma secretase in CHO-2B7 cells assessed as reduction in amyloid beta 40 level at 100 uM after 5 hrs by MSD ELISA; assay type: cell-based; parameters: scale not given: the % may be the effect or the level left; settings: Cricetulus griseus
CHO-2B7 [17] = experiment: Modulation of gamma secretase in CHO-2B7 cells assessed as reduction in amyloid beta 40 level at 4 uM after 5 hrs by MSD ELISA; assay type: cell-based; parameters: scale not given: the % may be the effect or the level left; settings: Cricetulus griseus

For `CCO[C@@H]([C@H]1C[C@@H](C)[C@H]2[C@H](O1)[C@H](O)[C@@]1(C)[C@@H]3CC[C@H]4C(C)(C)[C@@H](OC(=O)N5CCN(C)CC5)CC[C@@]45C[C@@]35CC[C@]21C)C(C)(C)O`, the Stability (Liver microsomes [1]) was “Stable”, the concentration at 6 h [2] was 95 nM and the IC50 [3] was 68 nM. For the same compound, the concentration at 6 h [4] was 12 nM, the IC50 [5] was 5 µM and the Kp at 6 h [6] was 0.13.

In the case of `COc1cc(/C=C2\CCCN([C@@H](C)c3ccc(F)cc3)C2=O)ccc1-n1cnc(C)c1`, the Activity [7] is reported as 280%, the IC50 [8] is reported as 62 nM and the IC50 [9] is reported as 0.28 µM.

In the case of `CC(=O)O[C@@H]([C@H]1C[C@@H](C)[C@H]2[C@H](O1)[C@H](O)[C@@]1(C)[C@@H]3CC[C@H]4C(C)(C)[C@@H](O[C@@H]5OC[C@@H](O)[C@H](O)[C@H]5O)CC[C@@]45C[C@@]35CC[C@]21C)C(C)(C)O`, the IC50 [8] is reported as 60 nM.

With `CC(C)[C@@H](OC(=O)N(C)C)[C@H]1C[C@@H](C)[C@H]2[C@H](O1)[C@H](O)[C@@]1(C)[C@@H]3CC[C@H]4C(C)(C)[C@@H](OC(=O)N5CCC5)CC[C@@]45C[C@@]35CC[C@]21C` the Activity (CHO-2B7 [10]) was 0%, the Activity (CHO-2B7 [11]) was 0% and the Stability (Liver microsomes [12]) was 127%.

For `C[C@@H]1C[C@H]([C@H](O)C(C)(C)O)O[C@H]2[C@H]1[C@@]1(C)CC[C@@]34C[C@@]35CC[C@H](O[C@H]3CNCCO3)C(C)(C)[C@@H]5CC[C@H]4[C@]1(C)[C@H]2O`, the IC50 [3] was 1600 nM, the remaining at 1 h, 1 µM [13] was 40% and the remaining at 1 h, 1 µM [14] was 112%.

With `CCO[C@@H]([C@H]1C[C@@H](C)[C@H]2[C@H](O1)[C@H](O)[C@@]1(C)[C@@H]3CC[C@H]4C(C)(C)[C@@H](OC(=O)N5CCN(CCOC)CC5)CC[C@@]45C[C@@]35CC[C@]21C)C(C)(C)O` the Stability (Liver microsomes [1]) was “Stable”, the concentration at 6 h [2] was 261 nM and the IC50 [3] was 320 nM. For the same compound, the concentration at 6 h [4] was 8 nM, the Activity (CHO-2B7 [10]) was 51% and the Kp at 6 h [6] was 0.03.

For `CCO[C@@H]([C@H]1C[C@@H](C)[C@H]2[C@H](O1)[C@H](O)[C@@]1(C)[C@@H]3CC[C@H]4C(C)(C)[C@@H](O[C@H]5CN(CC(F)(F)F)CCO5)CC[C@@]45C[C@@]35CC[C@]21C)C(C)(C)O`, the Stability (Liver microsomes [1]) was “Stable”, the IC50 [3] was 2300 nM and the Activity (CHO-2B7 [15]) was 44%.

`CC(C)C[C@H](C(=O)O)c1cc(-c2ccc(C(F)(F)F)cc2)cc(-c2ccc(C(F)(F)F)cc2)c1` showed an Activity [7] of 240%, an IC50 [8] of 260 nM and an IC50 [9] of 9.1 µM.

Work on `CC(C)CC[C@H](c1ccc(Cl)cc1)N1CC[C@@H](CC(=O)O)C[C@H]1c1ccc(C(F)(F)F)cc1` yielded an Activity [7] of 280%, an IC50 [8] of 100 nM and an IC50 [9] of 8.4 µM.

With `CC(=O)OC[C@H]1C[C@@H](C)[C@H]2[C@H](O1)[C@H](O)[C@@]1(C)[C@@H]3CC[C@H]4C(C)(C)[C@@H](O[C@H]5CN(C(=O)CC6CC6)CCO5)CC[C@@]45C[C@@]35CC[C@]21C` the IC50 [3] was 240 nM, the Activity (CHO-2B7 [16]) was 66% and the remaining at 1 h, 1 µM [14] was 23%.

For `CCO[C@@H]([C@H]1C[C@@H](C)[C@H]2[C@H](O1)[C@H](O)[C@@]1(C)[C@@H]3CC[C@H]4C(C)(C)[C@@H](OC(=O)NCCN5CCC5)CC[C@@]45C[C@@]35CC[C@]21C)C(C)(C)O`, the Activity (CHO-2B7 [17]) was 41%, the Stability (Liver microsomes [1]) was “Stable” and the IC50 [3] was 220 nM.

With `CCO[C@@H]([C@H]1C[C@@H](C)[C@H]2[C@H](O1)[C@H](O)[C@@]1(C)[C@@H]3CC[C@H]4C(C)(C)[C@@H](OC(=O)N(C)C5CN(C)C5)CC[C@@]45C[C@@]35CC[C@]21C)C(C)(C)O` the Stability (Liver microsomes [1]) was “Stable”, the concentration at 6 h [2] was 566 nM and the IC50 [3] was 61 nM. The concentration at 6 h [4] was 56 nM, the IC50 [5] was 4.3 µM and the Kp at 6 h [6] was 0.1.

Reference: ChEMBL document CHEMBL2203235, “Optimization of a natural product-based class of γ-secretase modulators” (J Med Chem, 2012)
